In one data set the target is TGF-beta receptor type-1 (Homo sapiens, UniProt P36897, T204D). Put plainly: Inhibition of His-tagged TGFBR1 kinase domain T204D mutant (unknown origin) incubated for 1 hr by HTRF analysis. A general note: TR-FRET usually uses a lanthanide donor and a delayed reading to cut background.
The nature of data set [1]: Half life in mouse liver microsomes in presence of UGT/UDPGA. The class given is ADME, Microsome. A general note: Microsomes from liver hold many membrane-bound enzymes, among them those of drug oxidation.
A short description of data set [2]: Half life in rat liver microsomes in presence of UGT/UDPGA. The class given is ADME, Microsome.
Data set [3] is described as follows: Clearance in Balb/C mouse at 5 mg/kg, iv. It is filed as ADME, organism-based. To be noted: in vivo. In short, it runs like this: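 Male Balb/C mice, n = 3, dosed at 5 mg/kg iv or 10 mg/kg po. The vehicle was 70% 25 mM acetate buffer pH 4.0, 5% ethanol and 25% PEG 400.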
The nature of data set [4]: Volume of distribution at steady state in Sprague Dawley rat at 5 mg/kg, iv. The following applies: in vivo, read-out: Vdss. The class given is ADME, organism-based. The procedure, abridged: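 Male Sprague–Dawley rats (n = 3) received a PEG400 solution iv at 5 mg/kg and po at 10 mg/kg.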
A further data set addresses T1, Cytochrome P450 1A2 (Homo sapiens, UniProt P05177).
T1 sequence (P05177 whole entry): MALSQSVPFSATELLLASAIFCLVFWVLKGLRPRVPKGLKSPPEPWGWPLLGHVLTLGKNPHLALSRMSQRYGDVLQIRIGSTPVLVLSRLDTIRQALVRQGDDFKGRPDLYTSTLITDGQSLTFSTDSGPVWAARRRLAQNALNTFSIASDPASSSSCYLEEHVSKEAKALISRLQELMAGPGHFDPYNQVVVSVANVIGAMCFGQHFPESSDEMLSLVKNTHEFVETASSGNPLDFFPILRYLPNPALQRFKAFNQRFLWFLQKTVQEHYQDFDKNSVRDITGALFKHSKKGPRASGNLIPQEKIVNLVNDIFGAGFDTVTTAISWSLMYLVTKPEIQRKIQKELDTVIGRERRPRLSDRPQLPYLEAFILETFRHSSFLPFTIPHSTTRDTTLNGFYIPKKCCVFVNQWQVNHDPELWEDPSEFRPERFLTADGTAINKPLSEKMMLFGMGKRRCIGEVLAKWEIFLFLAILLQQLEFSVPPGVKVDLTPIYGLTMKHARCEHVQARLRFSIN
Put plainly: Induction of recombinant CYP1A2 (unknown origin) up to 24 microM. It is filed as ADME. To be noted: recombinant enzyme.

The values that follow come from ChEMBL document CHEMBL4334552, “Discovery of BMS-986260, a Potent, Selective, and Orally Bioavailable TGFβR1 Inhibitor as an Immuno-oncology Agent” (ACS Med Chem Lett, 2020).

Usually IC50 stands for the midpoint of a concentration-inhibition curve. Read a high IC50 as a need for much substance. Usually half-life stands for the time in which the quantity being followed falls by half. Broadly, the clearance is a measure of how efficiently the substance is removed, as volume per time. High values mean a high capacity for elimination, low ones a low capacity for elimination.

Chain of TGF-beta receptor type-1 (P36897 34-503 T204D limits assumed): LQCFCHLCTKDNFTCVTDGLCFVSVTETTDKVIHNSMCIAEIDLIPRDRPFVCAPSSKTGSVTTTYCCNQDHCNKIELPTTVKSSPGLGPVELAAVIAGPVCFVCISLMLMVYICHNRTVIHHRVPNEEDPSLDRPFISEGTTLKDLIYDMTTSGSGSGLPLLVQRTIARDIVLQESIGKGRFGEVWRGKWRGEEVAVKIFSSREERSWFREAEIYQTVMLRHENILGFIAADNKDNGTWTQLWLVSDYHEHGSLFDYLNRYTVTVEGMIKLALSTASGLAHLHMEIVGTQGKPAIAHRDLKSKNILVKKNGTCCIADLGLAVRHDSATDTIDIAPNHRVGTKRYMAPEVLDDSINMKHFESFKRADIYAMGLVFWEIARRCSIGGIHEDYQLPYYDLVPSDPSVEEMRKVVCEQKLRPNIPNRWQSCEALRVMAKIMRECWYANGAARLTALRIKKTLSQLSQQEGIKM

On TGF-beta receptor type-1, `N#Cc1cnc2ccc(-c3c(-c4ccc(F)c(Cl)c4)ncn3CCO)nn12` displayed an IC50 of 1.6 nM. For the same compound, the half-life in data set [1] and in data set [2] was more than 120 min in each case. In data set [3], this compound displayed a clearance of 8.3 mL/min/kg. Besides, in data set [4], the Vd stood at 2.4 L/kg. Moreover, the Activity entry on Cytochrome P450 1A2 is “Not Active”.
